Experimental findings from ChEMBL document CHEMBL1759912, “Ionic liquid promoted synthesis, antibacterial and in vitro antiproliferative activity of novel α-aminophosphonate derivatives” (Bioorg Med Chem Lett, 2011) are described below.

Test [1] relates to Salmonella typhi. Put plainly: Antibacterial activity against ampicillin-resistant Salmonella typhi NCIM 2501 assessed as bacterial growth inhibition zone at […] after 24 hrs by disc diffusion method. The note with it: Salmonella enterica subsp. enterica serovar Typhi. The test is classed as functional, organism-based.
Test [2] deals with Escherichia coli. Description: Antibacterial activity against ampicillin-resistant Escherichia coli NCIM 2645 assessed as bacterial growth inhibition zone after 24 hrs by disc diffusion method. The class given is functional, organism-based. The gist of the method:
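Strains activated in nutrient broth, 24 h at their optimum growth temperature. Nutrient agar plates seeded with 100 μl mid-log culture. Sterile 6 mm filter paper discs each loaded with 10 μl of compound solution (10 mg/ml in DMSO, filter-sterilised) and left to diffuse 20 min. Plates incubated 24 h at growth temperature. Controls: ampicillin disc (positive), 10 μl DMSO disc (negative). Zone ≥7 mm counted as susceptible.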
Background: In agar diffusion tests the substance spreads into inoculated agar from a disc or well.

Test [3] has as its system SK-MEL-2. Description: Induction of apoptosis in human SK-MEL-2 cells after 6 hrs. The class given is functional, cell-based.
The test system of test [4] is SK-MEL-2. Description: Antiproliferative activity against human SK-MEL-2 cells. The class given is functional, cell-based. The procedure, abridged:
(§1)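 A549 and SK-MEL2 cells (from NCCS Pune) grown in DMEM with 5–10% FBS, penicillin and 4 mM L-glutamine at 37 °C, 5% CO2. Plates were seeded 24 h ahead and washed with serum-free medium. Cells were exposed to 0, 2, 4, 8, 16 and 20 μM for […], then cell proliferation was estimated. Results are % cell growth, averaged from triplicate cultures run twice.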

The test system of test [5] is A549. Description: Antiproliferative activity against human A549 cells assessed as growth inhibition at 2 to 20 uM after 24 hrs. The test is classed as functional.
In test [6] the test system is A549. Put plainly: Antiproliferative activity against human A549 cells. The class given is functional, cell-based. The procedure, abridged:
as §1

The subject of test [7] is A549. Description: Induction of apoptosis in human A549 cells after 6 hrs. The class given is functional, cell-based.

SMILES strings stand for the structures. Activity calls are given as the source filed them. The rule behind the calls is not given here.

A word on the IC50: it is the concentration at which inhibition is half-maximal.

On to `CCOP(=O)(OCC)C(Nc1ccc(I)cc1[N+](=O)[O-])c1ccc(Cl)cc1` (configuration not stated), for which, in test [1], the result was Active.

Regarding `CCOP(=O)(OCC)C(Nc1ccc(Cl)cc1[N+](=O)[O-])c1ccc(OC)c(OC)c1` (configuration not stated), the outcome in test [2] and in test [1] was Active.

With `CCOP(=O)(OCC)C(Nc1ccc(Cl)cc1[N+](=O)[O-])c1cccc(Cl)c1` (configuration not stated), the result in test [2] and in test [1] was Active.

Turning to `CCOP(=O)(OCC)C(Nc1ccc(Cl)cc1[N+](=O)[O-])c1c[nH]c2ccccc12` (configuration not stated), the result in test [3], in test [2], in test [1] and in test [7] was Active. The values for the IC50 in test [4] and in test [6] were 8.43 µM and 11.5 µM, respectively. In addition, the “growth inhibition (GI)” value in test [5] was 80%.
